13 compounds from ChEMBL document CHEMBL1122829, “Antimicrobial and cytotoxic properties of 9,10-dihydrophenanthrenes: structure-activity studies on juncusol” (J Med Chem, 1985) can be followed below.

Values after ≈ are worked out from the molar mass of the structure shown. Active and inactive are the calls of the source. The calls are words filed in the database; no cut-off is given here.

Assay [1] deals with Staphylococcus aureus. Briefly: In vitro antimicrobial activity against, Staphylococcus aureus ATCC 13709,tested at 100-0.1 ug/mL. Format: functional. The procedure, abridged: (§1)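 Agar dilution/streak method; MIC (μg/mL) read as lowest concentration inhibiting growth. Each organism was streaked on agar plates holding serial dilutions of test agent over the range given in the line. "i" means no inhibition at the top concentration tested.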

Assay [2] relates to B16. Briefly: In vitro cytotoxic activity against,B-16 mouse melanoma (B-16). Format: functional, cell-based. The procedure, abridged:
(§2)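 B16 cells: 1×10^4 cells per well seeded in DMEM with 5% bovine serum and grown 48 h at 37 °C under 5% CO2. Agent was added from a 10 mg/mL stock in 95% ethanol via 2× medium and incubated a further 48 h. Cells were detached with 0.01% trypsin/0.1% EDTA in PBS for 5 min at 37 °C and counted. IC50 is the dose giving 50% of control cell count, taken from count versus concentration plots.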

In assay [3] the test system is Mycolicibacterium smegmatis. Put plainly: In vitro antimicrobial activity against Mycobacterium smegmatis ATCC 607,tested at 100-0.1 ug/mL. Format: functional. The procedure, abridged:
as §1

The test system of assay [4] is Candida albicans. Put plainly: In vitro antimicrobial activity against Candida albicans ATCC 10231, tested at 100-0.1 ug/mL. Format: functional. The procedure, abridged: as §1
Assay [5] deals with Klebsiella pneumoniae. Briefly: In vitro antimicrobial activity against Klebsiella pneumoniae ATCC 10031,tested at 100-0.1 ug/mL; Inactive at highest concentration. Type of assay: functional, organism-based. The procedure, abridged:
as §1

The subject of assay [6] is L1210. Briefly: In vitro cytotoxic activity against,L-1210 mouse lymphocytic leukemia cell culture (ATCC CCL-219). Type of assay: functional, cell-based. The procedure, abridged:
(§3)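 L1210 (ATCC 219) cells: 1×10^4 cells per well seeded in DMEM with 5% bovine serum and grown 48 h at 37 °C under 5% CO2. Agent was added from a 10 mg/mL stock in 95% ethanol via 2× medium and incubated a further 48 h. The nonadherent cells were dispersed by pipetting, diluted in balanced salts solution and counted by hemocytometer or Coulter counter. IC50 is the dose giving 50% of control count.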

Assay [7] deals with Klebsiella pneumoniae. Briefly: In vitro antimicrobial activity against Klebsiella pneumoniae ATCC 10031,tested at 100-0.1 ug/mL; i=Inactive at highest concentration. Type of assay: functional, organism-based. The procedure, abridged: as §1
For assay [8], the system named is Staphylococcus aureus. Briefly: In vitro antimicrobial activity against Staphylococcus aureus ATCC 13709,tested at 100-0.1 ug/mL. Type of assay: functional. The procedure, abridged:
as §1

Assay [9] has as its system Candida albicans. Briefly: In vitro antimicrobial activity against Candida albicans ATCC 10231, tested at 25-0.1 ug/mL; i=Inactive at highest concentration. Type of assay: functional, organism-based. The procedure, abridged: as §1
The subject of assay [10] is Mycolicibacterium smegmatis. Put plainly: In vitro antimicrobial activity against Mycobacterium smegmatis ATCC 607,tested at 25-0.1 ug/mL. Type of assay: functional. The procedure, abridged: as §1
Assay [11] deals with Klebsiella pneumoniae. Briefly: In vitro antimicrobial activity against Klebsiella pneumoniae ATCC 10031,tested at 25-0.1 ug/mL; i=Inactive at highest concentration. Format: functional, organism-based. The procedure, abridged: as §1
The test system of assay [12] is Staphylococcus aureus. Put plainly: In vitro antimicrobial activity against, Staphylococcus aureus ATCC 13709,tested at 25-0.1 ug/mL. Format: functional. The procedure, abridged:
as §1

The test system of assay [13] is Staphylococcus aureus. Briefly: In vitro antimicrobial activity against, Staphylococcus aureus ATCC 13709,tested at 100-0.1 ug/mL; i=Inactive at highest concentration. Type of assay: functional, organism-based. The procedure, abridged: as §1
In assay [14] the test system is Staphylococcus aureus. Put plainly: In vitro antimicrobial activity against, Staphylococcus aureus ATCC 13709,tested at 50-0.1 ug/mL. Type of assay: functional. The procedure, abridged:
as §1

Assay [15] deals with Klebsiella pneumoniae. Put plainly: In vitro antimicrobial activity against Klebsiella pneumoniae ATCC 10031,tested at 50-0.1 ug/mL; i=Inactive at highest concentration. Format: functional, organism-based. The procedure, abridged:
as §1

Assay [16] deals with Mycolicibacterium smegmatis. Put plainly: In vitro antimicrobial activity against Mycobacterium smegmatis ATCC 607,tested at 50-0.1 ug/mL. Type of assay: functional. The procedure, abridged: as §1
Assay [17] deals with Candida albicans. Briefly: In vitro antimicrobial activity against Candida albicans ATCC 10231, tested at 50-0.1 ug/mL; i=Inactive at highest concentration. Format: functional, organism-based. The procedure, abridged:
as §1

Assay [18] has as its system Klebsiella pneumoniae. Briefly: In vitro antimicrobial activity against,Klebsiella pneumoniae ATCC 10031 tested at 100-0.1 ug/mL; i=Inactive at highest concentration. Type of assay: functional, organism-based. The procedure, abridged:
as §1

Assay [19] relates to Candida albicans. Put plainly: In vitro antimicrobial activity against Candida albicans ATCC 10231, tested at 100-0.1 ug/mL; i=Inactive at highest concentration. Type of assay: functional, organism-based. The procedure, abridged: as §1
The subject of assay [20] is Mycolicibacterium smegmatis. Briefly: In vitro antimicrobial activity against Mycobacterium smegmatis ATCC 607 tested at 100-0.1 ug/mL; i=Inactive at highest concentration. Type of assay: functional, organism-based. The procedure, abridged: as §1
Assay [21] relates to Staphylococcus aureus. Briefly: In vitro antimicrobial activity against, Staphylococcus aureus ATCC 13709 tested at 100-0.1 ug/mL; i=Inactive at highest concentration. Type of assay: functional, organism-based. The procedure, abridged:
as §1

For assay [22], the species on record is Homo sapiens. Put plainly: In vitro cytotoxic activity against, human lymphoblastic leukemia cell culture (CCRF-CEM). Type of assay: functional.
The subject of assay [23] is Klebsiella pneumoniae. Briefly: In vitro antimicrobial activity against Klebsiella pneumoniae ATCC 10031,tested at 100-0.1 ug/mL. Format: functional. The procedure, abridged:
as §1

Assay [24] deals with Mycolicibacterium smegmatis. Put plainly: In vitro antimicrobial activity against Mycobacterium smegmatis ATCC 607,tested at 100-0.1 ug/mL; i=Inactive at highest concentration. Type of assay: functional, organism-based. The procedure, abridged:
as §1

Assay [25] deals with Klebsiella pneumoniae. Put plainly: In vitro antimicrobial activity against Klebsiella pneumoniae ATCC 10031 tested at 25-0.1 ug/mL; i=Inactive at highest concentration. Type of assay: functional, organism-based. The procedure, abridged:
as §1

Assay [26] has as its system Candida albicans. Briefly: In vitro antimicrobial activity against Candida albicans ATCC 10231 tested at 25-0.1 ug/mL; i=Inactive at highest concentration. Format: functional, organism-based. The procedure, abridged:
as §1

Assay [27] relates to B16. Put plainly: In vitro cytotoxic activity against B-16 mouse melanoma (B-16). Format: functional, cell-based. The procedure, abridged: as §2
For assay [28], the system named is Mycolicibacterium smegmatis. Briefly: In vitro antimicrobial activity against Mycobacterium smegmatis ATCC 607 tested at 25-0.1 ug/mL. Format: functional. The procedure, abridged:
as §1

Assay [29] deals with L1210. Briefly: In vitro cytotoxic activity against L-1210 mouse lymphocytic leukemia cell culture (ATCC CCL-219). Type of assay: functional, cell-based. The procedure, abridged:
as §3

The subject of assay [30] is Staphylococcus aureus. Put plainly: In vitro antimicrobial activity against, Staphylococcus aureus ATCC 13709 tested at 25-0.1 ug/mL. Format: functional. The procedure, abridged: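 Agar-dilution/streak assay giving the MIC in μg/mL, run against S. aureus ATCC 13709 within a seven-organism panel.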
Assay [31] has as its system Staphylococcus aureus. Put plainly: In vitro antimicrobial activity against, Staphylococcus aureus ATCC 13709,tested at 50-0.1 ug/mL;. Format: functional. The procedure, abridged: as §1

Turning to `Cc1cc2c(cc1O)CCc1ccccc1-2`, the MIC – broadly, the lowest concentration found to suppress growth – in assay [1] was determined as 25 µg/mL (≈ 119 µM); in assay [3], 3.12 µg/mL (≈ 14.8 µM); in [4], 6.25 µg/mL (≈ 29.7 µM). The IC50 (commonly the midpoint of a concentration-inhibition curve) in assay [2] is 27.5 µg/mL (≈ 131 µM); in assay [6], 24.5 µg/mL (≈ 117 µM). For the same compound, in assay [5], the MIC entry is “inactive”.

Regarding `COc1ccccc1C[N+](C)(C)CSc1ccccc1.[Br-]`, the MIC result in assay [7] is “inactive”. The MIC came out at 50 µg/mL in assay [3], 100 µg/mL in assay [4] and 50 µg/mL in assay [8].

As to `COc1cc2c(cc1C[N+](C)(C)CSc1ccccc1)CCc1ccccc1-2.[Br-]`, the MIC result in assay [9] and in [11] was “inactive” throughout. For the same compound, the MIC in assay [10] stood at 3.12 µg/mL; in assay [12], 6.25 µg/mL.

Consider `COc1cc2c(cc1C)-c1ccccc1CC2`, for which the MIC entry in assay [7] and in [13] was “inactive” in each case. Besides, the results for the MIC in assay [3] and in assay [4] were 25 µg/mL (≈ 111 µM) and 100 µg/mL (≈ 446 µM), respectively.

For `CCc1cc2c(cc1OC)-c1ccccc1CC2`, the values for the MIC in [14] and in assay [16] were 25 µg/mL (≈ 105 µM) and 3.12 µg/mL (≈ 13.1 µM), respectively. Further, the MIC entry in [15] and in assay [17] was “inactive” throughout.

Regarding `C=Cc1c(C)c(OC)cc2c1-c1ccc(OC)c(C)c1CC2`, the MIC result in [18], in assay [19], in assay [20] and in [21] was “inactive” throughout.

In the case of `Cc1cc2c(cc1O)CCc1c-2ccc(O)c1C`, the MIC in [1] was 12.5 µg/mL (≈ 52 µM); in assay [3], 6.25 µg/mL (≈ 26 µM); in [4] it was 50 µg/mL (≈ 208 µM); in assay [23], 50 µg/mL (≈ 208 µM). Also, the IC50 in assay [2] was determined as 17.5 µg/mL (≈ 72.8 µM); in assay [22] it was 9.3 µg/mL (≈ 38.7 µM); in assay [6] it was 10.2 µg/mL (≈ 42.4 µM).

Turning to `CC[N+](CC)(CC)Cc1cc2c(cc1OC)CCc1ccccc1-2.[Br-]`, the MIC in [14] and in [16] was 25 µg/mL throughout. Moreover, the MIC result in assay [15] and in [17] was “inactive” throughout.

For `COc1cc2c(cc1C[N+](C)(C)CSc1ccccc1)-c1ccccc1CC2.[Br-]`, the MIC in assay [1] is 1.56 µg/mL; in assay [3] it was 1.56 µg/mL; in [4], 12.5 µg/mL; in assay [23] it was 25 µg/mL. For the same compound, the IC50 in [2] was determined as 0.5 µg/mL; in assay [22], 1.4 µg/mL; in [6], 3.7 µg/mL.

Regarding `COc1cc2c(cc1C)-c1ccc(OC)c(C)c1CC2`, the MIC result in [7], in assay [19], in [24] and in assay [13] was “inactive” each time.

As for `COc1cc2c(cc1C[N+](C)(C)CSc1ccccc1)-c1ccc(OC)c(C)c1CC2.[Br-]`, the MIC in assay [1] was 1.56 µg/mL; in [3] it was 1.56 µg/mL; in [4], 3.12 µg/mL; in [23], 12.5 µg/mL. The IC50 in [2] is 0.3 µg/mL; in assay [22], 0.9 µg/mL; in [6], 1.3 µg/mL.

Consider `C=Cc1c(C)c(O)cc2c1-c1ccc(O)c(C)c1CC2`, for which the MIC result in assay [25] and in [26] was “inactive” throughout. Besides, the IC50 in assay [27] is 12.5 µg/mL (≈ 46.9 µM); in [29], 13.8 µg/mL (≈ 51.8 µM). The MIC in assay [28] is 12.5 µg/mL (≈ 46.9 µM); in assay [30], 25 µg/mL (≈ 93.9 µM).

With `COC(=O)c1cc2c(cc1OC)CCc1ccccc1-2`, the MIC result in assay [15] and in assay [17] was “inactive” in each case. Besides, the MIC was 50 µg/mL (≈ 186 µM) in assay [31] and 25 µg/mL (≈ 93.2 µM) in assay [16].
